Results gathered from unrelated publications.
Lines come from different studies, so protocols differ.
Target: Serine/threonine-protein kinase TBK1 (TBK1, Homo sapiens, UniProt Q9UHD2)

For Cc1nn(CC(F)(F)F)cc1Nc1nccc(NCCc2cnc[nH]2)n1, the remaining activity was 87% (enzyme activity, inhibitor, radiometric; 1 µM).
CN(C)C1CCN(CC#Cc2nn(C3CCCC3)c3nc(NCc4ccccc4)ncc23)C1 (stereo not drawn) gave an inhibition of 2% (enzyme activity, inhibitor, FRET; 0.1 µM).
The remaining binding of CN1CCN(c2cnc3c(C4CCN(C(=O)c5ccc(OC(F)(F)F)cc5N)CC4)ncnc3c2)CC1 is reported as 61% (cell-free assay, competition with immobilised ligand; 1 µM).
NS(=O)(=O)c1ccc(CNc2nc(Nc3cccc(CN4CCOCC4)c3)ncc2C2CC2)cc1 gave a remaining activity of 10% (enzyme activity, inhibitor, radiometric; 1 µM).
C[C@@H](c1cccc(C#N)c1)n1cc(Cl)cc(C(N)=O)c1=N gave a remaining binding of 89% (cell-free assay, competition with immobilised ligand; 1 µM).
For CNC(=O)c1cc(Oc2ccc(NC(=O)Nc3ccc(Cl)c(C(F)(F)F)c3)cc2)ccn1, the inhibition was 10% (enzyme activity, inhibitor; 10 µM).
The remaining activity of NS(=O)(=O)c1ccc(CNc2nc(Nc3cccc(NC(=O)N4CCCC4)c3)ncc2C2CC2)cc1 is reported as 6% (enzyme activity, inhibitor, radiometric; 1 µM).
With Cc1noc([C@H]2C[C@@H](c3ccc(C(F)(F)F)cc3)CN(C(=O)N3CCS(=O)(=O)C3)C2)n1 the remaining binding was 68% (cell-free assay, competition with immobilised ligand; 1 µM).
For O=C(NCCCNc1ccnc(Nc2cccc(NC(=O)N3CCCC3)c2)n1)C1CCC1, the remaining activity was 36% (enzyme activity, inhibitor, radiometric; 1 µM).
The remaining signal of Nc1ncnc2occ(-c3ccc(NC(=O)Nc4cc(C(F)(F)F)ccc4F)cc3)c12 is reported as 23% (cell-free assay, inhibitor; 20 µM).
Cc1ccc(C(=O)NCc2ccsc2)cc1C#Cc1cn(C(C)C)c2ncnc(N)c12 has an activity vs control of 87% (enzyme activity, inhibitor; 1 µM).
Cc1cc(NC(=O)c2cccc3cc(-c4cccc5[nH]nc(N)c45)ccc23)ccc1F has an activity vs control of 109% (enzyme activity, inhibitor; 0.1 µM).
CN1CCc2cc(Nc3ncc(C4CC4)c(NCCCNC(=O)C4CCC4)n3)ccc2C1 gave a remaining activity of 1% (enzyme activity, inhibitor, radiometric; 1 µM).
CCN1CCN(Cc2ccc(NC(=O)c3ccc(C)c(Oc4ccnc5[nH]ccc45)c3)cc2C(F)(F)F)CC1 has an inhibition of -24.4% (target engagement in cells, inhibitor, chemoproteomics; Huh-7; 10 µM).
COc1cccc2c(NCc3ccccc3)nc(-n3c(N)nc4ccccc43)nc12 gave an inhibition of -11.4% (target engagement in cells, inhibitor, chemoproteomics; 20 mM).
For Cc1cc(NC(=O)c2cccc(S(F)(F)(F)(F)F)c2)cc(-n2ccn3nc(-c4cccnc4)cc23)c1, the remaining binding was 49.7% (cell-free assay, competition with immobilised ligand; 1 µM).
N#CCCc1ccc2c(c1)-c1[nH]c3ccc([N+](=O)[O-])cc3c1CC(=O)N2 gave a remaining signal of 83.7% (cell-free assay; 0.5 µM).
O=C(O)c1cc(-c2ccc(C3CCNCC3)cc2)c2ccc(-c3ccc(C(F)(F)F)cc3)cc2c1 gave a remaining binding of 80% (cell-free assay, competition with immobilised ligand; 1 µM).
COc1cc2ncnc(Nc3ccc(Oc4ccccc4)c(C)c3C)c2cc1OC has an inhibition of 0% (enzyme activity, inhibitor; 1 µM).
Cc1ccc(Nc2nccc(N(C)c3ccc4c(C)n(C)nc4c3)n2)cc1S(N)(=O)=O gave an inhibition of 22% (enzyme activity, inhibitor; 0.3 µM).
FC(F)(F)Oc1cccc(-c2cnc3ccc(-c4ccncc4)nn23)c1 has an activity vs control of 73% (enzyme activity, inhibitor, radiometric; 5 µM).
For CO[C@@H](C)c1c(Nc2ccc([C@@H](N(C)C(=O)C3CCS(=O)(=O)CC3)C(F)(F)F)cc2)cnc2cc(Cl)nn12, the remaining binding was 77% (cell-free assay, competition with immobilised ligand; 1 µM).
For COc1cc(Nc2c(C#N)cnc3cc(OCCCN4CCN(C)CC4)c(OC)cc23)c(Cl)cc1Cl, the remaining signal was 65.7% (cell-free assay; 0.5 µM).
The inhibition of CCN(CC)CCNC(=O)c1c(C)[nH]c(/C=C2\C(=O)Nc3ccc(F)cc32)c1C is reported as 42% (enzyme activity, inhibitor; 0.3 µM).
With NS(=O)(=O)c1ccc(CNc2ccnc(Nc3cccc(NC(=O)N4CCCC4)c3)n2)cc1 the remaining activity was 68% (enzyme activity, inhibitor, radiometric; 1 µM).
CN(C)C(=O)Cn1cc(-c2nc(C3(c4ccc(-c5cnc(N)nc5)cc4)CC3)no2)cn1 gave a remaining binding of 87% (cell-free assay, competition with immobilised ligand; 1 µM).
For Cc1nn(CC(F)(F)F)cc1Nc1ncc(C2CC2)c(NCCc2c[nH]cn2)n1, the remaining activity was 81% (enzyme activity, inhibitor, radiometric; 1 µM).
CN(c1ncccc1CNc1nc(Nc2ccc3c(c2)CC(=O)N3)ncc1C(F)(F)F)S(C)(=O)=O gave an inhibition of 73.7% (enzyme activity, inhibitor; 1 µM).
O=C1CCc2cc(Nc3cc(OC4CCOCC4)c([N+](=O)[O-])cc3Cl)ccc2N1 gave a remaining binding of 100% (cell-free assay, competition with immobilised ligand; 1 µM).
For NS(=O)(=O)c1ccc(CNc2nc(Nc3cccc(NC(=O)N4CCCC4)c3)ncc2Br)cc1, the remaining activity was 1% (enzyme activity, inhibitor, radiometric; 1 µM).
